Experimental data reported in ChEMBL document CHEMBL3758148, “4-Phenylpyridin-2-one Derivatives: A Novel Class of Positive Allosteric Modulator of the M1 Muscarinic Acetylcholine Receptor” (J Med Chem, 2016).
Activity calls are given as the source filed them. No cut-off for these calls is given here.

Assays:
[1] = target: T1, Muscarinic acetylcholine receptor M2 (Homo sapiens) (UniProt P08172); experiment: Displacement of [3H]NMS from human muscarinic M2 receptor expressed in CHO Flp-In cells up to 10 uM after 1 hr by microbeta liquid scintillation counting-based radioligand binding assay; type: cell-based
T1 sequence (whole entry): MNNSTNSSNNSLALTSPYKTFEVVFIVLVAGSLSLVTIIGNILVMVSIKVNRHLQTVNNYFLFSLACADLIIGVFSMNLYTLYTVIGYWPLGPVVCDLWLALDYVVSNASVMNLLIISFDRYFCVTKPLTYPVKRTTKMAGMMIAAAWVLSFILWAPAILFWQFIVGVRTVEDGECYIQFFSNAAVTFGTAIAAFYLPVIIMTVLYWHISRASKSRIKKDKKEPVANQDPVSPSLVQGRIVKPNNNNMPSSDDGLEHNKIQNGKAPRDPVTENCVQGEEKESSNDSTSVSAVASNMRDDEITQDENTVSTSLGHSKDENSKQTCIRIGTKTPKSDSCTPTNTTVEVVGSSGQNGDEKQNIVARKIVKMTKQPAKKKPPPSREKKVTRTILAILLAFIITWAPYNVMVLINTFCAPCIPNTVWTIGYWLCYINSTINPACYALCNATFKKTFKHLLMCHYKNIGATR
How it was run: (§1)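 Whole Flp-In CHO cells expressing hM2, hM3, hM4 or hM5 were incubated with [3H]NMS, ACh and modulator up to 10 μM in HEPES-buffered saline pH 7.4, 1 h at 37 °C. Bound radioactivity was counted by scintillation after two ice-cold saline washes.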

[2] = target: T2, Muscarinic acetylcholine receptor M5 (Homo sapiens) (UniProt P08912); experiment: Displacement of [3H]NMS from human muscarinic M5 receptor expressed in CHO Flp-In cells up to 10 uM after 1 hr by microbeta liquid scintillation counting-based radioligand binding assay; type: cell-based; how it was run: as §1
T2 sequence (whole entry): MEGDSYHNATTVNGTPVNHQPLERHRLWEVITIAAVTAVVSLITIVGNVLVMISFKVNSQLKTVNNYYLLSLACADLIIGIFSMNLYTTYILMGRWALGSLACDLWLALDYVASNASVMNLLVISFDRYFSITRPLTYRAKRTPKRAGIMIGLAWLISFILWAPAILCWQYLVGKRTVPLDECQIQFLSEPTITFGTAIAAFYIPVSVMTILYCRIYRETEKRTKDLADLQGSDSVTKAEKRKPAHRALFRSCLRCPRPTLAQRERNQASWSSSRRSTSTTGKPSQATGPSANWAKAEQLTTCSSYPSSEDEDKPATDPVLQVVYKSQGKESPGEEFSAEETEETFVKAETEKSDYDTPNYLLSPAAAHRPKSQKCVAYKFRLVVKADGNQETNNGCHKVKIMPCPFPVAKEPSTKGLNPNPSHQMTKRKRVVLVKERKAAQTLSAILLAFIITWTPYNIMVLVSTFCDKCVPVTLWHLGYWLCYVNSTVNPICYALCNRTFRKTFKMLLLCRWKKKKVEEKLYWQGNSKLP

[3] = target: T3, Muscarinic acetylcholine receptor M1 (Homo sapiens) (UniProt P11229); experiment: Displacement of [3H]NMS from human muscarinic M1 receptor expressed in CHO Flp-In cells after 1 hr by microbeta liquid scintillation counting-based radioligand binding assay; type: cell-based
T3 sequence (whole entry): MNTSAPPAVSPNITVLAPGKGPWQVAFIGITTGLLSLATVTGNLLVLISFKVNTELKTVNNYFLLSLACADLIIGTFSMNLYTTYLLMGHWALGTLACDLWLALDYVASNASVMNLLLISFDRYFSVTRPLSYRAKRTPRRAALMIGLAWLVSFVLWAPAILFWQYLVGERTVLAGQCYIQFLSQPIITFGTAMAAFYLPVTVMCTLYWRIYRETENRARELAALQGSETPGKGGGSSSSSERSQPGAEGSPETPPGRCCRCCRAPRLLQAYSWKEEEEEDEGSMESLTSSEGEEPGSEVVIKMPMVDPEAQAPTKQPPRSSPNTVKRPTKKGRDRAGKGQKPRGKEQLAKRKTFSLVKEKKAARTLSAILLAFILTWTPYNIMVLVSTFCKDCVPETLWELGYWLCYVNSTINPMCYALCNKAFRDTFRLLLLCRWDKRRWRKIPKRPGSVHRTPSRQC
How it was run: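 Intact adherent Flp-In CHO cells expressing hM1 (10⁴ cells/well), incubated with 0.2 nM [3H]NMS, varying ACh and modulator in HEPES-buffered saline pH 7.4 for 1 h at 37 °C. Washed with ice-cold 0.9% NaCl, then scintillation counted. Fitted to an allosteric ternary complex model with [3H]NMS KA 0.2 nM. Mean ± SEM, ≥3 experiments in duplicate.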

[4] = target: T3, Muscarinic acetylcholine receptor M1 (Homo sapiens); experiment: Allosteric agonist activity at human muscarinic M1 receptor expressed in CHO Flp-In cells assessed as intrinsic activity measured as IP1 accumulation after 1 hr by HTRF method; type: functional, cell-based
How it was run: (§2)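 Suspended Flp-In CHO cells stably expressing hM1, stimulated at 10⁶ cells/ml in HEPES buffer with 50 mM LiCl, pH 7.4, using increasing ACh with or without increasing modulator, 1 h at 37 °C, 5% CO2. IP1 read by HTRF (665/590 nm ratio). Curves fitted globally to the operational model of allosterism, with KB fixed from binding. Mean ± SEM, ≥3 experiments in duplicate.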

[5] = target: Muscarinic acetylcholine receptor M3 (Homo sapiens) (UniProt P20309); experiment: Displacement of [3H]NMS from human muscarinic M3 receptor expressed in CHO Flp-In cells up to 10 uM after 1 hr by microbeta liquid scintillation counting-based radioligand binding assay; type: cell-based; how it was run: as §1
Sequence of Muscarinic acetylcholine receptor M3 (Homo sapiens) (P20309 whole entry, looked up): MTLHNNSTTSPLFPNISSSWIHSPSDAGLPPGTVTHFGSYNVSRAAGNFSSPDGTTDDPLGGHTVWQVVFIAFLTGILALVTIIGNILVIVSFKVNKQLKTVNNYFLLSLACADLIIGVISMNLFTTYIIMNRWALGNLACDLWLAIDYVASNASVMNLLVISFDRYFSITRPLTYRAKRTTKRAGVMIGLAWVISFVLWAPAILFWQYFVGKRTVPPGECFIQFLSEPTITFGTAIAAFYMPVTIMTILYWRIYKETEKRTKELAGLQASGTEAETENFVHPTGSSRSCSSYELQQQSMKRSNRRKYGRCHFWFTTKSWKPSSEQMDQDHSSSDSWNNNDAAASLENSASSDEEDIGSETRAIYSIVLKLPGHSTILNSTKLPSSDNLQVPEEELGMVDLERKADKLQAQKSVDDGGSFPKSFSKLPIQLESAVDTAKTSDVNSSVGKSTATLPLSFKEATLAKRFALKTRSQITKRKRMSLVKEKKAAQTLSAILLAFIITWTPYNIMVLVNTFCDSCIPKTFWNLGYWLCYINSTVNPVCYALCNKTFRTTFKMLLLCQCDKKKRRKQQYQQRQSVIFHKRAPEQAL

[6] = target: T3, Muscarinic acetylcholine receptor M1 (Homo sapiens); experiment: Positive allosteric modulation of human muscarinic M1 receptor expressed in CHO Flp-In cells assessed as functional cooperativity with acetylcholine measured as IP1 accumulation after 1 hr by HTRF method; type: cell-based; how it was run: as §2
[7] = target: T4, Muscarinic acetylcholine receptor M4 (Homo sapiens) (UniProt P08173); experiment: Displacement of [3H]NMS from human muscarinic M4 receptor expressed in CHO Flp-In cells up to 10 uM after 1 hr by microbeta liquid scintillation counting-based radioligand binding assay; type: cell-based; how it was run: as §1
T4 sequence (whole entry): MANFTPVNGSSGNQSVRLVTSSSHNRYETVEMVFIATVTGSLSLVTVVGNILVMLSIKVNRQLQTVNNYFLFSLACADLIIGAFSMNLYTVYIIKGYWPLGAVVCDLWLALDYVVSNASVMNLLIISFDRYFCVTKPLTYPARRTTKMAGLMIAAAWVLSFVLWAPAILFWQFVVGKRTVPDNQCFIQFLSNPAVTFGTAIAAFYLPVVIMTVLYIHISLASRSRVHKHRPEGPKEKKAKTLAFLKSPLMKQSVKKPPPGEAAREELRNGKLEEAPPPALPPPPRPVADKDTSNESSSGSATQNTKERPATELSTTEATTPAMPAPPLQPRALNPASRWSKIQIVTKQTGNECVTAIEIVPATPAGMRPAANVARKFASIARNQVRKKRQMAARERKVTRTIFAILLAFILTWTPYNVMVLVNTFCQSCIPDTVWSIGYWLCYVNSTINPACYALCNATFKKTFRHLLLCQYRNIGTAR

SMILES	Activity [1]	Activity [2]	Kb [3] [µM]	pKb [3]	Intrinsic activity [4]	log(IA) [4]	Activity [5]	log(activity) [6]	Activity [7]
Cn1cc(-c2ccc(COc3ccccc3-c3ccn([C@H]4CCCC[C@@H]4O)c(=O)c3)cc2)cn1 (racemic)	inactive	inactive	43	4.37	0.21	-0.68	inactive	2.3	inactive
COc1ccc(Cn2cc(C(=O)O)c(=O)c3ccccc32)cc1	inactive	inactive			0.22	-0.6	inactive	1.84	inactive
